What was measured:
[1] = target: human FXa (Homo sapiens, UniProt P00742); assay: Factor Xa inhibition, chromogenic substrate assay; assay type: biochemical
Summary of the method: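 Human FXa (0.0625 U/mL) and test compound in aqueous 5% (v/v) DMSO mixed in Tris-BSA buffer (0.2 M NaCl, 0.1 M Tris, 0.2% BSA, pH 7.4). Chromogenic substrate added to start the reaction, then 10 s stirring. OD at 405 nm followed over time against a DMSO-only reference. Inhibition = 1 − OD(inhibitor)/OD(reference). IC50 derived from the concentration dependence.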

[2] = test system: human plasma prothrombin time; assay: Human plasma prothrombin time; assay type: biochemical; details: concentration that doubled the prothrombin time in human plasma; Thromborel S
Summary of the method: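 KM-2 control plasma mixed with test compound solution and incubated 1 min at 37°C. Clotting triggered with thromboplastin (ISI=1) and time read on a coagulometer. The concentration doubling PT was estimated by regression from dose-response curves.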

human FXa, sequence (P00742 235-488 limits assumed): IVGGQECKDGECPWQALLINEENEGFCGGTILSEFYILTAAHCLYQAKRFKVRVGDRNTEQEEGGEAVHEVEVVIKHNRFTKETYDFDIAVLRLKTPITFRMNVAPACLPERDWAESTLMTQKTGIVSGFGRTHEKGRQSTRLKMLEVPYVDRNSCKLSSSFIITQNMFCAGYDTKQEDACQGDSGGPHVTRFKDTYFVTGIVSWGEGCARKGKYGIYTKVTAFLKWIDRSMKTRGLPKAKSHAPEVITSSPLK
human FXa, sequence (P00742 41-179 partner limits assumed): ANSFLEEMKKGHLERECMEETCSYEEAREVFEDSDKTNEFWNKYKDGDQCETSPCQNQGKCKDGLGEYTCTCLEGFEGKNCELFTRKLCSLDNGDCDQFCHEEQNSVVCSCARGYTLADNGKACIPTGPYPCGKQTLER

For `CNC(=O)N(C)c1ccc(C(=O)Nc2ccc(C)cc2C(=O)Nc2ccc(Cl)cc2)cc1` [Compound 311, N-(4-chlorophenyl)-5-methyl-2-[(4-{methyl [(methylamino)carbonyl]amino}benzoyl)amino]benzamide], the IC50 [1] was 2 ± 0.3 nM and the PTx2 [2] was >30 µM.

Compound `CC(=N)N(C)c1ccc(C(=O)Nc2ccccc2C(=O)Nc2ccc(Cl)cn2)cc1` [Compound 310, N-(5-chloropyridin-2-yl)-2-({4-[ethanimidoyl (methyl)amino]benzoyl}amino)benzamide] has an IC50 [1] of 2 ± 0.2 nM and a PTx2 [2] of 0.50 ± 0.12 µM.

Compound `CNC(=O)N(C)c1ccc(C(=O)Nc2ccccc2C(=O)Nc2ccc(Cl)cn2)cc1` [Compound 317, N-(5-chloropyridin-2-yl)-2-[(4-{methyl[ (methylamino)carbonyl]amino}benzoyl)amino]benzamide] has an IC50 [1] of 0.25 ± 0.05 nM and a PTx2 [2] of 3.0 ± 0.6 µM.

`CC(=N)N(C)c1ccc(C(=O)Nc2ccc(C)cc2C(=O)Nc2ccc(Cl)cn2)c(F)c1` [Compound 302, N-(2-{[(5-chloropyridin-2-yl)amino]carbon-yl}-4-methylphenyl)-4-[ethanimidoyl(methyl)amino]-2-fluorobenzamide] gave an IC50 [1] of 0.8 ± 0.2 nM and a PTx2 [2] of 0.09 ± 0.02 µM.

`COc1cc(N(C)C(C)=N)ccc1C(=O)Nc1ccc(C)cc1C(=O)Nc1ccc(Cl)cn1` [Compound 307, N-(2-{[(5-chloropyridin-2-yl)amino]carbonyl}-4-methylphenyl)-4-[ethanimidoyl(methyl)amino]-2-methoxybenzamide] was tested, and the IC50 [1] was 1 ± 0.2 nM and the PTx2 [2] was 2.0 ± 0.4 µM.

`CNC(=O)N(C)c1ccc(C(=O)Nc2ccc(C)cc2C(=O)Nc2ccc(Cl)cn2)cc1` [Compound 117, N-(5-chloropyridin-2-yl)-5-methyl-2-[(4-{methyl[(methylamino)carbonyl]amino}benzoyl)amino]benzamide] showed an IC50 [1] of 0.15 ± 0.03 nM and a PTx2 [2] of 2.0 ± 0.4 µM.

In the case of `CC(=N)N(C)c1ccc(C(=O)Nc2ccc(C)cc2C(=O)Nc2ccc(Cl)cc2)cc1` [Compound 304, N-(4-chlorophenyl)-2-({4-[ethanimidoyl (methyl)amino]benzoyl}amino)-5-methylbenzamide], the IC50 [1] is reported as 1 ± 0.2 nM and the PTx2 [2] is reported as >30 µM.

Work on `CNC(=O)N(C)c1ccc(C(=O)Nc2ccc(C)cc2C(=O)Nc2ccc(C)cc2)cc1` [Compound 312, 5-methyl-2-[(4-{methyl[(methylamino)carbonyl]amino}benzoyl)amino]-N-(4-methyl-phenyl)benzamide] yielded an IC50 [1] of 0.15 ± 0.03 nM and a PTx2 [2] of 3.0 ± 0.6 µM.

`CC(=N)N(C)c1ccc(C(=O)Nc2ccc(Cl)cc2C(=O)Nc2ccc(Cl)cn2)c(F)c1` [Compound 303, N-(4-chloro-2-{[(5-chloropyridin-2-yl)amino]carbonyl}phenyl)-4-[ethanimidoyl (methyl)amino]-2-fluorobenzamide] was tested, and the IC50 [1] was 1 ± 0.2 nM and the PTx2 [2] was 0.09 ± 0.02 µM.

Reference: publication PMC6142410 (Current Drug Discovery Technologies, 2018)
